According to the array DNA melting data of Ke et al. (doi:10.1101/2024.01.08.574731):

How the values were obtained:
[1] = folding enthalpy; higher = less favourable; fluorescence melt of hairpins on a sequencing array, two-state fit; details: sodium 0.088 M
Method in brief: (§1)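 Bootstrapped two-state fits yielded melting temperature and folding enthalpy for library hairpins. Cy3 fluorescence, with annealed Cy3 and quencher oligos, was imaged on a sequenced MiSeq flow cell in 50 mM Na-HEPES pH 8.0, 25 mM NaCl in 2.5 °C steps up to 60 °C, and normalised to pre-quench Cy3 and to control constructs. Four replicates were combined by inverse variance, and fitted temperatures were raised by 9.35 °C to match UV melts.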

[2] = melting temperature; fluorescence melt of hairpins on a sequencing array, two-state fit, raised by 9.35 °C to match UV melts; details: sodium 0.088 M
Method in brief: as §1

Sequence	folding enthalpy [1]	Tm [2]
GTTGAGAAATCAAC (((((....)))))	-19.9 kcal/mol	42.2 °C
GTTGAGGGAAACCTCAGC (.(((((....))))).)	-25.4 kcal/mol	46.3 °C
GTTGATCGAAAGATGAAC (((.(((....))).)))	-24.1 kcal/mol	37.1 °C
GTTGCAGGAAACCACAAC ((((..(....)..))))	-18.2 kcal/mol	27.4 °C
GTTGCCGAAAGGCCAAC ((((((....))).)))	-14.4 kcal/mol	47.3 °C
GTTGCCGAAAGGCTAAAC ((((((....)))..)))	-9.35 kcal/mol	34.5 °C
GTTGCCGGAAACGGTAAC (((.(((....))).)))	-33.3 kcal/mol	54.4 °C
GTTGCGGGAAACCACAAC ((((.((....)).))))	-38.2 kcal/mol	46.1 °C
GTTGCGGGAAACCGTAAC (((.(((....))).)))	-34.3 kcal/mol	51.2 °C
GTTGCTCCGAAAGGAAAC (((..(((....))))))	-10 kcal/mol	28.1 °C
GTTGCTCGAAAGAGAAC (((.(((....))))))	-20.2 kcal/mol	34.4 °C
GTTGGAACGAAAGTTAAC (((..(((....))))))	-14.5 kcal/mol	29.6 °C
GTTGGAGGAAACTTCAGC (.((.((....)).)).)	-12.7 kcal/mol	30.5 °C
GTTGGCACGAAAGTGAAC (((..(((....))))))	-20.6 kcal/mol	38.8 °C
GTTGGCGAAAGCCAAAAC ((((((....)))..)))	-10.5 kcal/mol	41.5 °C
GTTGGCGAAAGCCAAAC ((((((....))).)))	-11.6 kcal/mol	56.2 °C
GTTGGCGAAAGCCACAAC ((((((....)))..)))	-8.33 kcal/mol	33.8 °C
GTTGGCGAAAGCCCCAAC ((((((....)))..)))	-6.64 kcal/mol	22.5 °C
GTTGGCGAAAGCCGCAAC ((((((....)))..)))	-9.16 kcal/mol	26.3 °C
GTTGGCGAAAGCCTAAAC ((((((....)))..)))	-8.68 kcal/mol	30.7 °C
GTTGGCGAAAGCCTAAC ((((((....))).)))	-12.8 kcal/mol	43.4 °C
GTTGGCGGAAACACCAAC (((((.(....).)))))	-36 kcal/mol	47.4 °C
GTTGGCGGAAACGCCAGC (.(((((....))))).)	-15.4 kcal/mol	58.2 °C

Sequence	folding enthalpy [1]	Tm [2]
GTTGGGCGAAAGCCAAAC (((.(((....))).)))	-21.5 kcal/mol	56.9 °C
GTTGGGCGAAAGCCAAC (((.(((....))))))	-17.5 kcal/mol	53 °C
GTTGGGCGAAAGCCTAAC (((.(((....))).)))	-23.1 kcal/mol	54.9 °C
GTTGGTACGAAAGTAAAC (((..(((....))))))	-19.1 kcal/mol	34.6 °C
GTTGGTCCGAAAGGAAAC (((..(((....))))))	-23.4 kcal/mol	36.9 °C
GTTGGTGGAAACACCAAC (((((((....)))))))	-46.1 kcal/mol	66.2 °C
GTTGGTGGAAACGCCAAC (((((.(....).)))))	-40 kcal/mol	54.4 °C
GTTGTAGAAATACAAC ((((((....))))))	-32.4 kcal/mol	47.5 °C
GTTGTAGCGAAAGCTAAC (((..(((....))))))	-23 kcal/mol	48.1 °C
GTTGTAGGAAACTATAAC (((.(((....))).)))	-24.6 kcal/mol	34 °C
GTTGTCACGAAAGTGAAC (((..(((....))))))	-23.7 kcal/mol	48.1 °C
GTTGTCGAAAGACACAAC ((((((....)))..)))	-11 kcal/mol	32.6 °C
GTTGTCGAAAGACAGAAC ((((((....)))..)))	-12.9 kcal/mol	35.6 °C
GTTGTCGAAAGACGTAAC ((((((....)))..)))	-11.3 kcal/mol	31.9 °C
GTTGTCGAAAGACTAAC ((((((....))).)))	-16.9 kcal/mol	38 °C
GTTGTCGGAAACGACAAC (((((((....)))))))	-34.6 kcal/mol	67 °C
GTTGTCGGAAACGATAGC (.(.(((....))).).)	-17.1 kcal/mol	32.4 °C
GTTGTGCGAAAGCATAAC (((.(((....))).)))	-30.5 kcal/mol	54 °C
GTTGTGGAAACACAAC ((((((....))))))	-38.3 kcal/mol	58.3 °C
GTTGTGGGAAACCATGAC ((..(((....)))..))	-30.4 kcal/mol	34.7 °C
GTTGTTGGAAACAACAAC (((((((....)))))))	-41.5 kcal/mol	58.6 °C
GTTGTTGGAAACAATAAC (((.(((....))).)))	-20.3 kcal/mol	39.6 °C
GTTTAACGAAAGTTCAAC (((.(((....))).)))	-20.9 kcal/mol	36 °C

Sequence	folding enthalpy [1]	Tm [2]
GTTTAACGAAAGTTGAAC (((.(((....))).)))	-29.9 kcal/mol	44.7 °C
GTTTAAGGAAACTTAGAC ((.((((....)))).))	-14.3 kcal/mol	32.6 °C
GTTTACACGAAAGTGAAC (((..(((....))))))	-11.9 kcal/mol	25.7 °C
GTTTACGAAAGTAAAC ((((((....))))))	-28.3 kcal/mol	57.3 °C
GTTTACGAAAGTACAAAC ((((((....)))..)))	-10.6 kcal/mol	26.2 °C
GTTTAGGGAAACCCAAAC ((((.((....)).))))	-24.7 kcal/mol	33.2 °C
GTTTAGGGAAACCTAAGC (.(((((....))))).)	-21.8 kcal/mol	33.8 °C
GTTTAGGGAAACCTAGAC ((.((((....)))).))	-27.4 kcal/mol	33 °C
GTTTAGGGAAACTTAAGC (.(((.(....).))).)	-15.4 kcal/mol	33.6 °C
GTTTAGGGAAACTTAGAC ((.((.(....).)).))	-13.6 kcal/mol	32.8 °C
GTTTATCGAAAGATAAC (((.(((....))))))	-18.6 kcal/mol	35.5 °C
GTTTATCGAAAGATGAAC (((.(((....))).)))	-31.2 kcal/mol	43.6 °C
GTTTATCGAAAGATTAAC (((.(((....))).)))	-28.9 kcal/mol	33.5 °C
GTTTATGAAAATAAAC ((((((....))))))	-33 kcal/mol	42.4 °C
GTTTATGGAAACATAAAC (((((((....)))))))	-38.1 kcal/mol	50 °C
GTTTCACGAAAGTGGAAC (((.(((....))).)))	-30.5 kcal/mol	52.2 °C
GTTTCAGGAAACTAAAAC ((((.((....)).))))	-8.21 kcal/mol	29.2 °C
GTTTCAGGAAACTGGAAC (((.(((....))).)))	-26.4 kcal/mol	43.3 °C
GTTTCCCGAAAGGGAAC (((.(((....))))))	-14.1 kcal/mol	50.6 °C
GTTTCCCGAAAGGGCAAC (((.(((....))).)))	-21.7 kcal/mol	42 °C
GTTTCCCGAAAGGGTAAC (((.(((....))).)))	-22.5 kcal/mol	47.9 °C
GTTTCCGAAAGGAACAAC ((((((....)))..)))	-13.7 kcal/mol	31.2 °C
GTTTCCGGAAACGAAAAC ((((.((....)).))))	-16.8 kcal/mol	38.8 °C

Sequence	folding enthalpy [1]	Tm [2]
GTTTCGCGAAAGCGCAAC (((.(((....))).)))	-22.8 kcal/mol	44.7 °C
GTTTCGGGAAACCGAAGC (.(((((....))))).)	-23.4 kcal/mol	47.3 °C
GTTTCTCCGAAAGGAAAC (((..(((....))))))	-14.8 kcal/mol	33 °C
GTTTCTCGAAAGAGTAAC (((.(((....))).)))	-26.7 kcal/mol	38 °C
GTTTGACGAAAGTCAAC (((.(((....))))))	-14 kcal/mol	46 °C
GTTTGAGGAAACTTAAAC ((((.((....)).))))	-18.4 kcal/mol	36.9 °C
GTTTGCCGAAAGGCTAAC (((.(((....))).)))	-20.1 kcal/mol	51.7 °C
GTTTGCGAAAGCAAAAAC ((((((....)))..)))	-10.9 kcal/mol	40.3 °C
GTTTGCGAAAGCACAAC ((((((....))).)))	-17.1 kcal/mol	41.1 °C
GTTTGCGAAAGCACGAAC ((((((....)))..)))	-9.85 kcal/mol	27.1 °C
GTTTGCGAAAGCAGAAAC ((((((....)))..)))	-11.2 kcal/mol	34.2 °C
GTTTGCGAAAGCAGGAAC ((((((....)))..)))	-10.3 kcal/mol	30.7 °C
GTTTGCGCGAAAGCGAAC (((..(((....))))))	-12 kcal/mol	36.5 °C
GTTTGCGGAAACACAAAC (((((.(....).)))))	-34.2 kcal/mol	42.1 °C
GTTTGCGGAAACGCAAGC (.(((((....))))).)	-23.4 kcal/mol	54.6 °C
GTTTGCGGAAACGCAGAC ((.((((....)))).))	-24.6 kcal/mol	51.8 °C
GTTTGGGGAAACCTAAAC ((((.((....)).))))	-35.5 kcal/mol	40 °C
GTTTGGGGAAACTCAGAC ((.((.(....).)).))	-9.8 kcal/mol	27 °C
GTTTTCGAAAGAAAAAAC ((((((....)))..)))	-11.1 kcal/mol	29.8 °C
GTTTTCGAAAGAAAAAC ((((((....))).)))	-15.8 kcal/mol	39.2 °C
GTTTTGAAAAAAAC (((((....)))))	-12 kcal/mol	37.6 °C
GTTTTGGGAAACTAAAGC (.(((.(....).))).)	-16.3 kcal/mol	27.3 °C
